Experimental data published in ChEMBL document CHEMBL3804806, “Synthesis of (Z)-1-(1,3-diphenyl-1H-pyrazol-4-yl)-3-(phenylamino)prop-2-en-1-one derivatives as potential anticancer and apoptosis inducing agents” (Eur J Med Chem, 2016).
The source made the active and inactive calls. The calls are words filed in the database; no cut-off is given here.

Columns and labels:
HT-29 = assay: Antiproliferative activity against human HT-29 cells after 48 hrs by MTT assay; format: functional, cell-based; details: HT-29, 48 h
Method in brief: (§1)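 Cells seeded at 3,000-5,000/well by doubling time and grown 24 h (37 °C, 5% CO2). HT-29/U87MG kept in DMEM + 10% FBS; A549/PC-3/HaCaT in RPMI-1640 + 10% FBS. Compounds for 48 h, then MTT 4 h, formazan dissolved in DMSO, A570 minus A630. % inhibition vs DMSO-treated cells; IC50 by probit. Three independent experiments in quadruplicate; mean ± SD.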

[1] = Antiproliferative activity against human U87MG cells after 48 hrs by MTT assay; format: functional, cell-based, U-87MG ATCC; details: U-87 MG; method in brief: as §1
[2] = Antiproliferative activity against human PC3 cells after 48 hrs by MTT assay; format: functional, cell-based; details: PC-3, 48 h; method in brief: as §1
A549 [3] = assay: Antiproliferative activity against human A549 cells after 48 hrs by MTT assay; format: functional, cell-based; details: A549, 48 h; method in brief: as §1
HaCaT = assay: Antiproliferative activity against human HaCaT cells after 48 hrs by MTT assay; format: cell-based; method in brief: as §1
[4] = Selectivity ratio of IC50 for human HaCaT cells to IC50 for human A549 cells; format: ADME, cell-based; details: HaCaT cells versus A549 cells, read-out: Ratio IC50
Method in brief: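 Ratio built from MTT IC50s: 48 h exposure, absorbance 570 minus 630 nm, inhibition relative to DMSO vehicle, probit-fitted IC50 for HaCaT keratinocytes and A549 cells. Three independent experiments, quadruplicate wells.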

A549 [5] = assay: Induction of apoptosis in human A549 cells assessed as chromatin condensation at antiproliferative IC50 after 24 hrs by Hoechst 33242 staining based confocal microscopic analysis; format: functional, cell-based
Method in brief: (§2)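 A549 cells (1x10⁶/well) on coverslips exposed 24 h at IC50, then fixed in 4% paraformaldehyde 10 min at 4 °C. Stained with Hoechst 33242 (5 μg/mL) 20 min at room temp. Nuclear morphology examined by confocal microscopy, excitation 350/emission 460 nm, 20X.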

A549 [6] = assay: Cell cycle arrest in human A549 cells assessed as accumulation at G2/M phase at antiproliferative IC50 after 24 hrs by propidium iodide staining based flow cytometry (reference value: 27.2%); format: functional
A549 [7] = assay: Anti-migratory activity in human A549 cells at antiproliferative IC50 after 24 to 48 hrs by wound healing assay; format: functional, cell-based
A549 [8] = assay: Induction of apoptosis in human A549 cells assessed as loss in mitochondrial membrane potential at antiproliferative IC50 after 24 hrs by rhodamine 123 staining based spectrofluorometry relative to control; format: functional
Method in brief: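 A549 cells plated at 5×10^5 cells/mL, adhered overnight, then 24 h at IC50. Harvested and incubated with rhodamine-123 (10 µg/mL) in PBS 30 min at room temp, washed. Fluorescence read by spectrofluorometer, ex 480/em 530 nm, vs untreated cells. Mean ± SD of three independent experiments, each in triplicate.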

A549 [9] = assay: Anti-migratory activity in human A549 cells assessed as disruption of actin fibre assembly after 12 hrs by rhodamine phalloidin/Hoechst 33242 staining based confocal microscopic analysis; format: functional, cell-based
Method in brief: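 A549 cells (1x10⁶/well) grown on coverslips 24 h, then exposed to compounds 12 h. Washed, fixed in 4% paraformaldehyde in PBS, stained with rhodamine-phalloidin (F-actin) and Hoechst 33242 (nuclei), mounted in anti-fade. Examined by confocal microscopy, 20X objective.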

A549 [10] = assay: Induction of apoptosis in human A549 cells assessed as intracellular ROS level at antiproliferative IC50 after 24 hrs by DCFDA staining based fluorescence microscopic analysis relative to control; format: functional
A549 [11] = assay: Induction of apoptosis in human A549 cells assessed as nuclear fragmentation at antiproliferative IC50 after 24 hrs by Hoechst 33242 staining based confocal microscopic analysis; format: functional, cell-based; method in brief: as §2

Compound | IC50 (HT-29) | IC50 [1] | IC50 [2] | IC50 (A549 [3]) | IC50 (HaCaT) | selectivity ratio [4] | Activity (A549 [5]) | Activity (A549 [6]) | Activity (A549 [7]) | Activity (A549 [8]) | Activity (A549 [9]) | fold change (FC) (A549 [10]) | Activity (A549 [11])
O=C(/C=C\Nc1ccc(Cl)cc1)c1cn(-c2ccccc2)nc1-c1ccc(Cl)cc1 | 4.65 µM | 13.1 µM | 3.89 µM | 3.67 µM | 23.4 µM | – | – | – | – | – | – | – | –
COc1ccc(N/C=C\C(=O)c2cn(-c3ccccc3)nc2-c2cc(OC)c(OC)c(OC)c2)cc1 | 5.78 µM | 12.8 µM | 9.6 µM | 4.78 µM | > 50 µM | – | – | – | – | – | – | – | –
COc1ccc(-c2nn(-c3ccccc3)cc2C(=O)/C=C\Nc2ccc(O)cc2)cc1 | 2.46 µM | 3.73 µM | 1.98 µM | 2.77 µM | 34.6 µM | 10 | Active | 43.1% | Active | 43.5% | Active | 2.1 | Active
COc1cc(-c2nn(-c3ccccc3)cc2C(=O)/C=C\Nc2ccc(F)cc2)cc(OC)c1OC | 12.5 µM | 4.78 µM | 7.7 µM | 15.6 µM | 25.7 µM | – | – | – | – | – | – | – | –
COc1ccc(N/C=C\C(=O)c2cn(-c3ccccc3)nc2-c2ccc(Cl)cc2)cc1 | 8.93 µM | 6.89 µM | 10.7 µM | 6.46 µM | 30.8 µM | – | – | – | – | – | – | – | –
O=C(/C=C\Nc1ccc(O)cc1)c1cn(-c2ccccc2)nc1-c1ccc(F)cc1 | 1.9 µM | 4.7 µM | 2.6 µM | 1.5 µM | 16.3 µM | 10 | Active | 41% | Active | 30% | Active | 2.1 | Active
COc1cc(-c2nn(-c3ccccc3)cc2C(=O)/C=C\Nc2ccc(C(F)(F)F)cc2)cc(OC)c1OC | > 50 µM | > 50 µM | > 50 µM | > 50 µM | > 50 µM | – | – | – | – | – | – | – | –
COc1cc(-c2nn(-c3ccccc3)cc2C(=O)/C=C\Nc2ccc(Cl)cc2)cc(OC)c1OC | 7.68 µM | 3.21 µM | 11.2 µM | 8.67 µM | 30.2 µM | – | – | – | – | – | – | – | –
O=C(/C=C\Nc1ccc(Cl)cc1)c1cn(-c2ccccc2)nc1-c1ccccc1 | 3.61 µM | 11.4 µM | 5.2 µM | 14.1 µM | 28.4 µM | – | – | – | – | – | – | – | –
COc1ccc(-c2nn(-c3ccccc3)cc2C(=O)/C=C\Nc2ccc(F)cc2)cc1 | 7.65 µM | 8.91 µM | 5.73 µM | 3.98 µM | 8.91 µM | – | – | – | – | – | – | – | –
O=C(/C=C\Nc1ccc(F)cc1)c1cn(-c2ccccc2)nc1-c1ccc(F)cc1 | 6.5 µM | 18.2 µM | 7.9 µM | 5.78 µM | > 50 µM | – | – | – | – | – | – | – | –
O=C(/C=C\Nc1ccc(O)cc1)c1cn(-c2ccccc2)nc1-c1ccccc1 | 5 µM | 4.29 µM | 3.6 µM | 3.21 µM | 44.6 µM | – | – | – | – | – | – | – | –
O=C(/C=C\Nc1ccc(F)cc1)c1cn(-c2ccccc2)nc1-c1ccc(Cl)cc1 | > 50 µM | 17.9 µM | > 50 µM | > 50 µM | > 50 µM | – | – | – | – | – | – | – | –
COc1ccc(-c2nn(-c3ccccc3)cc2C(=O)/C=C\Nc2ccc(Cl)cc2)cc1 | 4.76 µM | 8.86 µM | 3.89 µM | 2.97 µM | 20.9 µM | – | – | – | – | – | – | – | –
COc1ccc(-c2nn(-c3ccccc3)cc2C(=O)/C=C\Nc2cc(OC)c(OC)c(OC)c2)cc1 | 14.6 µM | > 50 µM | 18.9 µM | 11.2 µM | > 50 µM | – | – | – | – | – | – | – | –
O=C(/C=C\Nc1ccc(C(F)(F)F)cc1)c1cn(-c2ccccc2)nc1-c1ccccc1 | > 50 µM | > 50 µM | > 50 µM | > 50 µM | > 50 µM | – | – | – | – | – | – | – | –
